Only some compounds are listed: those with a hit (about 2% of all), similar ones and a draw of the others.
AI-2 QS mod – Vibrio harveyi AI-2 quorum sensing modulators, primary screen, JMH597 strain, luminescence/OD600 ratio; hit rate 0.4% among 300,000; AID 2094, 2009; activity change, % at 7.5 µM; Vibrio harveyi JMH597 AI-2 luminescence/OD600 ratio, 9 h; active compounds read low; strain lacks LuxN and CqsS sensors; 0 = neutral-control median; in the data active = activity change below about -75%, passing the limit was not always enough; inconclusive = no clear call, values can overlap the other calls;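 also: luminescence divided by OD600 gain over 9 h not by final OD600 alone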
ARNT-TACC3 inh – disruptors of ARNT/TACC3 protein interaction, primary screen, biochemical, AlphaScreen, single concentration | hit rate 0.66% among 390,000 | AlphaScreen His-ARNT PAS-B/GST-TACC3 binding, luminescence; TACC3 fragment carries E629A point mutation | inhibition, % at 9.99 µM | Transforming acidic coiled-coil-containing protein 3 (Homo sapiens), Q9Y6A5;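 active = mean inhibition of replicates at least 50% and at least half of replicates each reaching 50%; inconclusive = half or more replicates reach 50% but mean below 50%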
T cruzi inh – inhibitors of intracellular T. cruzi growth, primary screen, luminescence, NIH3T3 host cells. T. cruzi beta-gal in NIH3T3, 90 h. inhibition, % (concentration not given with the values). hit rate 1.4% among 300,000. AID 1885, 2009;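 active = mean inhibition across valid replicates above about 55%, limit read from the data; inconclusive = mean below that limit but half or more replicates reach it; inactive = mean below it, under half of replicates reach it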;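 also: signal also drops with host cell toxicity which is not excluded here; higher percent means less beta-gal luminescence so fewer parasites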
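compound dosing = single 50 nL compound addition per well in DMSO | material = NIH/3T3 host cells with β-galactosidase reporter T. cruzi | input = 5,000 host fibroblasts per well | timing = ≥90 h infection period, 3 h prior cell attachment | read-out basis = percent inhibition of parasite-derived β-gal signal | detection = GalScreen β-gal luminescence, detergent lysis, 60 min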
HIF activator – HIF pathway transcriptional activators, primary screen, cell-based, U2OS HRE-luciferase, luminescence; U2OS HRE-luciferase reporter; normalized: DMSO 0%, desferrioxamine 100%; activation, % at 7.5 µM (by protocol); hit rate 0.32% among 300,000; AID 1910, 2009;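 active = mean activation of at least 10% of the iron chelator positive control signal, with at least half of replicates also reaching 10%; inconclusive = mean and replicate majority disagree about reaching 10%; inactive = mean and most replicates under 10%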
JMH597 growth rt – Vibrio harveyi growth inhibition, confirmation, counter-screen for AI-2 quorum sensing project, JMH597 strain, OD600 absorbance; 9 h; lacks LuxN and CqsS sensors; hit rate 1% among 750; growth inhibition, % at 7.5 µM; shares compounds with AI-2 QS mod;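 active = every replicate shows growth inhibition above 50%; inconclusive = at least half, but not all, replicates pass that cutoff; inactive = fewer than half of replicates pass it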
BB721 const-QS lum – luminescence inhibition in constitutive-on V. harveyi, confirmation, counter-screen for LuxS inhibitor project, strain BB721, luminescence readout; AID 2727, 2010; shares compounds with AI-2 QS mod; inhibition, % at 7.5 µM; Vibrio harveyi BB721 luminescence, 9 h; hit rate 95% among 750;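 active = inhibition above about 80% in every replicate, not just on average, limit read from the data; inconclusive = at least half of replicates past the limit, but not all; inactive = fewer than half of replicates past the limit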
BB721 growth rt – growth inhibition of V. harveyi BB721, confirmation, cytotoxicity control for AI-2 quorum sensing inhibitors, strain BB721, absorbance OD600 | shares compounds with AI-2 QS mod | Vibrio harveyi BB721 growth, 9 h | growth inhibition, % at 7.5 µM | hit rate 3% among 750;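 active = every replicate shows growth inhibition above 50%; inconclusive = at least half but not all replicates above 50% inhibition; inactive = under half of replicates above 50% inhibition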
AI-2 QS JMH597 – Vibrio harveyi AI-2 signaling luminescence modulation – JMH597 strain, confirmation; inhibition, % at 7.5 µM; AID 2736, 2010; Vibrio harveyi JMH597 AI-2 quorum sensing luminescence, 9 h; luxN and CqsS knockout, AI-2 only; shares compounds with AI-2 QS mod; hit rate 97% among 750;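 active = every replicate shows more than 75% inhibition of signal versus neutral control wells; inconclusive = half to three quarters of replicates exceed 75% inhibition; inactive = fewer than half of replicates exceed 75% inhibition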
Numbers stand for hits; . = inactive; ? = inconclusive; / = no result given.

SMILES	AI-2 QS mod	ARNT-TACC3 inh	T cruzi inh	HIF activator	JMH597 growth rt	BB721 const-QS lum	BB721 growth rt	AI-2 QS JMH597
CCC1(c2ccccc2)NC(=O)N(CC(=O)Nc2ccc3c(c2)OCO3)C1=O (stereo not given)	-93.0	.	.	.	.	95.5	.	97.1
Cc1ccccc1N1CC(=O)N(c2ccccc2C)CC1=O	.	.	.	.	/	/	/	/
CCc1ccc(CCC(=O)Nc2ccc(Br)cc2)o1	-91	.	.	.	.	95	.	97
CCOc1ccc(NC(=O)CN2C(=O)CSC(C)C2=O)cc1 (stereo not given)	-78	.	.	.	.	91	.	93
O=C(/C=C/c1ccccc1Cl)Nn1cnc2ccccc2c1=O	-78	/	.	.	.	96	.	98
C=CCn1c(Cc2csc(N)n2)nnc1SCc1ccc(C(=O)OC)cc1	.	.	.	.	/	/	/	/
Cc1ccc(CCC(=O)Nc2ccc(Cl)cc2)o1	-87	.	.	.	.	91	.	93
CCOC(=O)c1cccc(NC(=O)C(C)N2C(=O)c3ccccc3C2=O)c1 (stereo not given)	-94.6	.	.	.	.	98.8	.	99.3
COC(=O)[C@H]1[C@H](CO)[C@H]2Cn3c(ccc(-c4ccccc4F)c3=O)[C@H]2N1C(=O)CC1CC1	/	.	/	/	/	/	/	/
Clc1ccc(CSc2nnc(-c3cccnc3)o2)cc1	-92.9	.	.	.	.	98.0	.	98.6
Cc1cc(C)n(-c2nc(NCCN(C)C)c3c4c(sc3n2)COC(C)(C)C4)n1	.	/	.	.	/	/	/	/
O=C(Nc1ccc(NC(=O)c2ccccc2Cl)cc1)c1cccnc1	.	.	.	.	/	/	/	/
Cc1ccc(C2(C)NC(=O)N(CC(=O)NC(=O)NCCC(C)C)C2=O)cc1 (stereo not given)	-85.5	.	.	.	.	90.4	.	95.1
CCCC(=O)N1CCCC(C(=O)c2ccc(OC)c(OC)c2)C1 (stereo not given)	.	.	.	.	/	/	/	/
Cc1noc(C)c1NC(=O)Nc1ccc2c(c1)C(=O)N([C@H](C)CO)C[C@H](C)[C@H](CN(C)CC1CCCCC1)O2	/	.	/	/	/	/	/	/
COc1ccc2cc3cc(C(=O)NCCN4CCN(c5ccccc5F)CC4)oc3nc2c1	.	.	.	.	/	/	/	/
CC1CCN(C(=O)c2cc(-c3ccccc3O)on2)CC1	-84.0	.	.	.	.	95.3	.	96.5
O=S(=O)(c1ccccc1)c1ccc(NCc2ccco2)cc1	-93.8	.	.	.	.	.	.	97.6
CCc1ccc(CCC(=O)Nc2ccc(C(C)=O)cc2)o1	-94	.	.	.	.	98	.	99
COc1ccc(NC(=O)N(C)C[C@@H]2Oc3ncc(C#CCN(C)C)cc3C(=O)N([C@H](C)CO)C[C@H]2C)cc1	/	.	/	/	/	/	/	/
Cc1cc(C(=O)Nn2cnc3ccccc3c2=O)ccc1[N+](=O)[O-]	-86	.	.	.	.	95	.	97
CC(C)NC(=O)Nc1cccc2c1O[C@@H](CN(C)C(=O)NC1CCCCC1)[C@@H](C)CN([C@@H](C)CO)C2=O	/	.	/	/	/	/	/	/
Cc1ccc(NC(=O)CN2C(=O)NC(C)(c3ccc(Cl)cc3)C2=O)cc1 (stereo not given)	-88.2	.	.	.	.	88.8	.	93.7
CCN1CCN(c2ccc(S(=O)(=O)N3CCCCC3)cc2NC(=O)Cc2ccccc2)CC1	.	.	.	.	/	/	/	/
Nc1nc(-c2ccc(Oc3ccccc3)cc2)cs1	-95.4	.	.	.	.	96.5	.	98.3
SMILES	AI-2 QS mod	ARNT-TACC3 inh	T cruzi inh	HIF activator	JMH597 growth rt	BB721 const-QS lum	BB721 growth rt	AI-2 QS JMH597
O=C(Cn1c(=O)sc2ccccc21)Nc1ccccc1	.	.	.	.	/	/	/	/
Cc1ccccc1-c1nnc(SCc2ccc(F)cc2)o1	-92.0	.	.	.	.	96.8	.	97.3
CC(COc1ccc(C(C)C)cc1)NC(=O)c1ccc(Br)o1 (stereo not given)	-83	.	.	.	.	88	.	93
COCCNC(=O)C[C@@H]1C[C@@H]2c3cc(NC(=O)c4ccc5c(c4)OCO5)ccc3O[C@@H]2[C@H](CO)O1	/	.	/	/	/	/	/	/
Cc1cc(NC(=O)Cn2nc3c(cc2=O)CCCC3)ccc1Br	-97.3	.	.	.	.	99.6	.	99.8
C[C@@H]1CCCCO[C@@H](CN(C)C(=O)Nc2ccc3c(c2)OCO3)[C@@H](C)CN([C@H](C)CO)C(=O)c2cc(NS(=O)(=O)c3ccc(F)cc3)ccc2O1	/	.	/	/	/	/	/	/
CO[C@@H](CN(C)S(=O)(=O)c1ccccc1)[C@H](C)CN(Cc1ccccc1Cl)[C@@H](C)CO	/	.	/	/	/	/	/	/
COc1ccccc1/C=N/NC(=O)c1cccc(OC(F)(F)C(F)F)c1	.	.	.	/	/	/	/	/
CCCCCCOc1ccc(N2C(=O)CC(SCCN)C2=O)cc1 (stereo not given)	-85.4	.	.	.	.	87.6	.	95.5
O=C(/C=C/c1ccccc1)Nn1cnc2ccccc2c1=O	-88	.	.	.	.	98	.	99
C[C@@H]1CN([C@@H](C)CO)C(=O)c2cc(C#CC3(O)CCCC3)cnc2O[C@@H]1CN(C)Cc1ccccn1	/	.	/	/	/	/	/	/
COc1c(C)cc(C(=O)C2CCCN(Cc3cnc(N4CCOCC4)s3)C2)cc1C (stereo not given)	.	.	.	.	/	/	/	/
Cc1ccc(NC(=O)CCOc2ccccc2C)cc1C	-78.3	/	.	.	.	91.7	.	93.4
COCC(=O)Nc1ccc2c(c1)OC[C@H](C)N(C(=O)Cc1ccccn1)C[C@@H](C)[C@H](OC)CN(C)C2=O	/	.	/	/	/	/	/	/
Fc1ccc(OCc2cc(-c3ccccc3)no2)cc1	-95.0	.	.	.	.	98.2	.	98.5
COc1ccc(NC(=O)Nc2ccc3c(c2)C(=O)N([C@H](C)CO)C[C@H](C)[C@@H](CN(C)Cc2ccncc2)O3)cc1	/	.	/	/	/	/	/	/
Nc1cc(Nc2ccc(Br)cc2)nc(N)n1	-96	.	.	.	.	99	.	99
COc1ccc(CNC(=O)/C=C/c2ccccc2[N+](=O)[O-])cc1	-80	.	.	.	.	95	.	96
Nn1c(SCc2ccccc2)nnc1-c1ccccn1	.	.	.	.	/	/	/	/
Fc1cccc(F)c1/C=N/NC(=S)Nc1cccnc1	.	.	.	.	/	/	/	/
CO[C@H]1CN(C)C(=O)c2ccc(NC(=O)c3ccccc3F)cc2OC[C@H](C)N(C(C)=O)C[C@@H]1C	/	.	/	/	/	/	/	/
COc1ccc(/C=N/NC(=O)C(=O)Nc2ccccn2)cc1OC	.	.	.	.	/	/	/	/
